Measurements as given in PubChem BioAssay AID588627 (Johns Hopkins Ion Channel Center, 2011).
Screen size: about 310,000 compounds; about 1,400 (0.45%) were called active.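 Rule for the calls: active = calcium response B-score plate-corrected fluorescence ratio at least 3 library SD, with starting fluorescence B-score inside 5 SD; inactive = the rest.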 The entries come from a sample that favours actives as a whole.

Each molecule was assayed against Mas-related G-protein coupled receptor member X1 (Homo sapiens) (UniProt Q96LB2) (assay: agonists of human MrgX1 receptor, primary screen, HEK293 cells, Fluo-4 calcium flux (AID 588627;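 for B-score: B-score of the peak-minus-trough calcium fluorescence change over baseline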)). Conditions: Fluo-4 calcium fluorescence, agonist mode, at 10 µM; stronger effect = higher value.
Chain of Mas-related G-protein coupled receptor member X1 (Homo sapiens) (Q96LB2 whole entry, looked up): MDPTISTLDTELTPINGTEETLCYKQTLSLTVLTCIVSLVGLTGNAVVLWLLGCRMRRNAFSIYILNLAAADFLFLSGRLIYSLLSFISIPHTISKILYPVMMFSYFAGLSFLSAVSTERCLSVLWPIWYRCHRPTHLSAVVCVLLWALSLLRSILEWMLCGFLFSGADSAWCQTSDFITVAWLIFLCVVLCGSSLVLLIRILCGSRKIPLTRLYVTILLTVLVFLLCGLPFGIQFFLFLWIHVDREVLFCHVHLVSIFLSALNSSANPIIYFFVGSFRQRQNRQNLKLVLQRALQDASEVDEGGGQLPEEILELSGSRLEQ
Procedure, shortened: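 Test system: HEK293 cells stably expressing human MrgX1 receptor; amount: 15,000 cells per well; doses: compound delivered in addition one of three; times: overnight plating before 1 h dye loading; detection: Fluo-4 NW calcium-flux fluorescence, kinetic read; read-out basis: B-scored fluorescence response ratio; controls: positive and negative controls per plate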
`Cc1c(C)c2c(OCC(=O)NCCCO)cc3c(c2oc1=O)CCC(C)(C)O3` was tested, and the B-score was “inactive”.
With `Cn1c(N)cc(-c2ccc(F)cc2)c(C#N)c1=O` the B-score was “inactive”.
In the case of `CC(C)C(=O)Nc1cccc(NC(=S)NC(=O)C(c2ccccc2)c2ccccc2)c1`, the B-score is reported as “inactive”.
`Cc1c(CN2CC[C@@H](N3CCN(c4ccccn4)CC3)[C@H](O)C2)[nH]c2ccc(F)cc12` was tested, and the B-score was “inactive”.
In the case of `CCCCCC(=O)NC(=S)NNC(=O)c1ccc([N+](=O)[O-])cc1`, the B-score is reported as “inactive”.
With `CCn1c(CC(=O)Nc2ccccc2)nnc1SCC(=O)N1CCOCC1` the B-score was “inactive”.
For `COc1ccc(C(=O)NC(=S)NNC(=O)CCc2ccccc2)cc1`, the B-score was 107 (active).
For `CC(=O)Nc1ccc(NC(=O)CN2C(=O)COc3ccc(S(=O)(=O)N4CCCCC4)cc32)cc1`, the B-score was “inactive”.
With `COCCCNc1nc2ccccc2nc1NS(=O)(=O)c1ccc(F)cc1` the B-score was “inactive”.
With `Cc1cc2nc(C(F)(F)F)cc(-c3cccs3)n2n1` the B-score was “inactive”.
In the case of `CS(=O)(=O)N(CC(=O)N1CCc2ccccc2C1)c1ccc(Br)cc1`, the B-score is reported as “inactive”.
With `CCOCCCNC(=S)Nc1ccc2nc(N3CCN(CC)CC3)cc(C)c2c1` the B-score was “inactive”.
In the case of `CN(C(=O)CN(CCO)CC(=O)N(C)C(C)(C)Cc1ccccc1)C(C)(C)Cc1ccccc1`, the B-score is reported as 44.7 (active).
In the case of `COc1cc2c3c(c1)/C(=C1/SC(=S)NC1=O)C(=O)N3C(C)(C)C=C2C`, the B-score is reported as “inactive”.
For `O=C(NCCN1CCOCC1)c1cc(-c2cccs2)nc2ccccc12`, the B-score was “inactive”.
For `Nc1c(C(=O)c2cccs2)sc2nsc(SCCN3CCCCC3)c12`, the B-score was 53.3 (active).
`COc1ccccc1CCNS(=O)(=O)c1cn(C)nc1C` was tested, and the B-score was “inactive”.
In the case of `Cc1ccsc1C1C(C#N)=C(N)OC2=C1C(=O)CC(C)(C)C2` (configuration not stated), the B-score is reported as “inactive”.
`O=C(c1cc(C(=O)N2CCN(c3ccc(F)cc3)CC2)cc([N+](=O)[O-])c1)N1CCN(c2ccc(F)cc2)CC1` was tested, and the B-score was “inactive”.
With `COc1ccc(C2c3ccc(O)cc3Oc3ncn(CCCO)c(=N)c32)cc1OC` (configuration not stated) the B-score was “inactive”.
For `CC(=O)NCC(O)c1ccc([N+](=O)[O-])cc1` (configuration not stated), the B-score was “inactive”.
`CCNc1nc(-c2cc3ccccc3o2)cs1` was tested, and the B-score was “inactive”.
In the case of `N#Cc1cc([N+](=O)[O-])ccc1NCC1CCCO1` (configuration not stated), the B-score is reported as “inactive”.
For `O=C(COC(=O)/C=C/c1cccc(Cl)c1)NCCc1ccccc1`, the B-score was “inactive”.
In the case of `CN(C)/N=C/c1cc(Cl)cc([N+](=O)[O-])c1O`, the B-score is reported as “inactive”.
In the case of `COc1ccc(OC)c(C(=O)c2ccc(C(=O)O)cc2)c1`, the B-score is reported as “inactive”.
For `CCN(CC)C(=O)C(=O)Nc1cccc(Br)c1`, the B-score was “inactive”.
`COC(=O)c1ccc(COC(=O)C2CCN(S(=O)(=O)c3c(Cl)cccc3Cl)CC2)o1` was tested, and the B-score was 28.7 (active).
With `CCOC(=O)c1[nH]c2ccccc2c1N=C(C)N(CC)CC` the B-score was “inactive”.
For `CN(C)C(=O)N=NC(=O)N(C)C`, the B-score was “inactive”.
With `O=C1C(=O)N(c2ccccc2)c2ccccc21` the B-score was 29.6 (active).
`CCS(=O)(=O)c1cc([N+](=O)[O-])c(Sc2ccccc2N)s1` was tested, and the B-score was “inactive”.
For `O=C(Cc1ccc(Cl)c(Cl)c1)Nc1ccc(SC(F)F)cc1`, the B-score was “inactive”.
In the case of `O=C(Nc1ccccc1)c1nnsc1S(=O)(=O)c1ccc(Cl)cc1`, the B-score is reported as 33.9 (active).
`O=[N+]([O-])/C=C/c1ccc2c(ccn2Cc2ccccc2)c1` was tested, and the B-score was 37.8 (active).
`COc1cc(SC#N)ccc1N=Cc1c(C)[nH]n(-c2ccc(C)cc2)c1=O` was tested, and the B-score was “inactive”.
For `CC1CCCCN1S(=O)(=O)c1ccc(C(=O)Nc2nnc(-c3cccs3)o2)cc1` (configuration not stated), the B-score was 48.6 (active).
With `Nc1ccccc1SCc1cc([N+](=O)[O-])cc2c1OCOC2` the B-score was “inactive”.
In the case of `COc1ccc(Cl)cc1C(=O)NNC(=S)NC(=O)/C=C/c1ccco1`, the B-score is reported as 51.7 (active).
`CCN(CC)c1ccc2oc(=O)c(C)nc2c1` was tested, and the B-score was 27 (active).
With `C=CCn1c(=NC(=O)c2cccs2)sc2cc(NC(C)=O)ccc21` the B-score was “inactive”.
For `CCN1/C(=C/c2ccc3ccc(C)cc3[n+]2CC)Sc2ccccc21`, the B-score was 123 (active).
With `NC(=O)N1CCCC1C(=O)Nc1ccc(Cl)c(Cl)c1` (configuration not stated) the B-score was “inactive”.
In the case of `COc1ccc2c(c1)SC(C)CC2=O` (configuration not stated), the B-score is reported as “inactive”.
For `COc1ccc(OC)c(C(=O)c2coc3ccc(OC)cc23)c1`, the B-score was “inactive”.
For `Cc1[nH][nH]c(=O)c1C(c1ccc(-c2ccc(Cl)cc2)o1)c1c(C)[nH][nH]c1=O`, the B-score was 46.3 (active).
`Cc1ccc(CS(=O)(=O)CCC(=O)NC2CC2)cc1` was tested, and the B-score was “inactive”.
With `CS(=O)(=O)c1sc(C(=O)NC(=S)Nc2ccc(OC(F)(F)F)cc2)c2c1C=CCC2` the B-score was “inactive”.
In the case of `CC(C)CCN1NC2(CCC(C)CC2)NC1=S` (configuration not stated), the B-score is reported as “inactive”.
For `C/C(=N\NC(=O)c1ccc2ccccc2c1)c1cccnc1`, the B-score was “inactive”.
With `COC(=O)C1=C(C(=O)OC)C(c2cc([N+](=O)[O-])ccc2O)c2sc(=O)[nH]c2S1` (configuration not stated) the B-score was “inactive”.
`Cc1[nH]n(-c2cccc(Cl)c2)c(=O)c1/C=N/n1c(C)nc2ccccc2c1=O` was tested, and the B-score was “inactive”.
In the case of `COc1ccc(C(=O)NC(=S)NNC(=O)c2c(-c3ccccc3)noc2C)cc1`, the B-score is reported as 123 (active).
For `CS(=O)(=O)N(CC(=O)N1CCCC1)Cc1ccccc1`, the B-score was “inactive”.
`CN(C)c1ccnc2sc(C(=O)c3ccccc3)c(N)c12` was tested, and the B-score was “inactive”.
For `COc1ccccc1N(CC(=O)N1CCCCC1)S(=O)(=O)c1ccccc1`, the B-score was 50 (active).
With `Cc1n[nH]c(=O)c2c1nnn2Cc1ccc(F)cc1` the B-score was “inactive”.
For `Cc1ccc(C(=O)NNC(=O)C(C)Oc2ccc3ccccc3c2)o1` (configuration not stated), the B-score was “inactive”.
With `CN(c1ccccc1)c1ccc(/C=c2\s/c(=C(/C#N)C(=O)C(C)(C)C)n(Cc3ccco3)c2=O)cc1` the B-score was 193 (active).
`Cc1nn(CCCC(=O)NCc2ccccc2Cl)c(=O)c2nccn12` was tested, and the B-score was “inactive”.
`Cc1ccc(NC(=O)c2ccn(C(=O)Nc3ccccc3)n2)c(C)c1` was tested, and the B-score was “inactive”.
`C=CCO/N=C/C1=C(O)C(C(=O)OC)C(C)(C)CC1=O` (configuration not stated) was tested, and the B-score was “inactive”.
In the case of `O=C(O)c1ccc(/C=C2\SC(=S)N(NC(=O)c3ccc(Br)cc3)C2=O)cc1`, the B-score is reported as “inactive”.
For `CC(=O)OCC(COC(C)=O)OC(C)=O`, the B-score was “inactive”.
In the case of `CCN(C(=O)CN1C(=O)/C(=C/c2ccc(F)cc2)SC1=S)C1CCS(=O)(=O)C1` (configuration not stated), the B-score is reported as “inactive”.
In the case of `NC1=NC(=O)C2(COC(c3ccccc3Cl)OC2)S1` (configuration not stated), the B-score is reported as “inactive”.
With `CCCc1[nH]nc2c1C(c1ccc(Br)s1)C(C#N)=C(N)O2` (configuration not stated) the B-score was 26.9 (active).
`COc1ccc(Nc2ncc(C(=O)N3CCN(c4ccccc4OC)CC3)c3ccccc23)cc1` was tested, and the B-score was “inactive”.
`Cn1c(Cn2nnc3ccccc32)nnc1SCC(=O)c1ccccc1F` was tested, and the B-score was “inactive”.
`Cc1nc(N)nc(SCc2ccc([N+](=O)[O-])cc2)c1N` was tested, and the B-score was “inactive”.
With `CCOC(=O)/C(=N\Nc1ccccc1[N+](=O)[O-])c1csc(Nc2ccccc2)n1` the B-score was “inactive”.
`CCCCN1C(N)=NC[C@@H]1Cc1ccccc1` was tested, and the B-score was “inactive”.
With `O=C(NNC(=S)NCc1ccco1)C(c1ccccc1)c1ccccc1` the B-score was “inactive”.
`CCOc1ccc(Br)cc1CSC(=N)N` was tested, and the B-score was “inactive”.
`COc1ccc(-n2nc(C(=O)NCC(=O)N3CCC(C(N)=O)CC3)c3ccccc3c2=O)cc1OC` was tested, and the B-score was “inactive”.
For `Cc1ccc(C(=O)C[n+]2cc(-c3ccccc3)n3c2CCCCC3)cc1`, the B-score was “inactive”.
In the case of `CC(Oc1ccc2ccccc2c1)C(=O)NNC(=S)NC(=O)c1ccco1` (configuration not stated), the B-score is reported as 69.9 (active).
In the case of `CCOC(=O)C1CCN(C(=O)C2(NC(=O)Nc3cccc(F)c3)CCCCC2)CC1`, the B-score is reported as “inactive”.
`CCCC[C@@H]1CN=C(N)N1CCCC` was tested, and the B-score was “inactive”.
For `CCNC(=O)CCc1nc(-c2ccc(C(C)(C)C)cc2)no1`, the B-score was “inactive”.
`CCN(CC)S(=O)(=O)c1ccc(N2CC(C(=O)NCc3cccnc3)CC2=O)cc1` (configuration not stated) was tested, and the B-score was “inactive”.
With `CCCc1nc2c(c(=O)c3ccccc3n2C)c(=O)n1-c1cc(C)cc(C)c1` the B-score was “inactive”.
With `COc1cc(OC)cc(C(=O)N[C@H](C(=O)OCC(=O)NC(C)c2ccccc2)C(C)C)c1` (some centres not stated) the B-score was 36 (active).
`CCOc1ccc(C(C)C)cc1S(=O)(=O)n1nc(C)cc1C` was tested, and the B-score was “inactive”.
For `CCS(=O)(=O)n1nc(-c2ccccc2)nc1SCc1ccccc1`, the B-score was 27.5 (active).
For `Cc1ccc(CNC(=O)CCC(=O)N2CC(C)Sc3ccccc32)cc1` (configuration not stated), the B-score was “inactive”.
`CCOC(=O)c1[nH]c2ccc(C)cc2c1N=C(C)N(C)C` was tested, and the B-score was 44.7 (active).
With `COc1ccc2c(c1)O/C(=C\c1ccccc1O)C2=O` the B-score was “inactive”.
In the case of `COc1ccc(-c2cc(C(=O)NC(Cc3c[nH]c4ccccc34)C(=O)O)c(C)o2)cc1OC` (configuration not stated), the B-score is reported as “inactive”.
For `CC1CCCN(S(=O)(=O)c2ccc(C(=O)Nc3nnc(-c4ccncc4)o3)cc2)C1` (configuration not stated), the B-score was “inactive”.
For `C/C(=C\c1ccco1)C1Nc2cccc3cccc(c23)N1`, the B-score was “inactive”.
For `O=C1c2ccccc2C(=O)N1c1cccc2ccccc12`, the B-score was “inactive”.
In the case of `Cc1ccc(NC(=O)COC(=O)C2C3CC4OC(=O)C2C4C3)cc1Cl` (configuration not stated), the B-score is reported as “inactive”.
With `O=C(Nc1ccc(Cl)cc1)C1c2cccc[n+]2CC(=O)N1Cc1ccc2c(c1)OCO2` (configuration not stated) the B-score was “inactive”.
`COc1cccc(CN(C)CC(O)COC(c2ccccc2)c2ccccc2C)c1` (configuration not stated) was tested, and the B-score was “inactive”.
`O=C1/C(=C\c2ccsc2)NC(=S)N1c1ccccc1` was tested, and the B-score was “inactive”.
In the case of `Cn1c2ccccc2c2cc(/C=C(\NC(=O)c3ccccc3)C(=O)NCC(=O)O)ccc21`, the B-score is reported as 52.2 (active).
In the case of `CC(C)(C)N(Cc1ccccc1)C(=O)c1ccncc1`, the B-score is reported as “inactive”.
With `CCN(CC(=O)NC(=O)NCc1ccccc1)Cc1nc2ccccc2c(=O)[nH]1` the B-score was “inactive”.
For `O=[N+]([O-])c1ccc2c(c1)C(O)n1nc(-c3ccccc3)nc1S2` (configuration not stated), the B-score was “inactive”.
`O=C(CN1C(=O)NC2(CCCCC2)C1=O)NCCc1c[nH]c2ccccc12` was tested, and the B-score was “inactive”.
`O=C1CC2(CCCC2)Oc2ccc(Cl)cc21` was tested, and the B-score was “inactive”.
For `Fc1ccc2[nH]c3c(N4CCSCC4)ncnc3c2c1`, the B-score was 29.1 (active).
For `Cc1cc(C)cc(OCC(=O)NC(C)c2ccccc2)c1` (configuration not stated), the B-score was “inactive”.
With `Cc1ccc(-n2cc(CN(C)Cc3nccn3C)c(-c3cccc(C)c3)n2)cc1` the B-score was “inactive”.
For `Cc1ccc(C(=O)C(C)OC(=O)Cc2n[nH]c(=O)c3ccccc23)cc1C` (configuration not stated), the B-score was “inactive”.
With `CCc1cccc(C)c1NC(=O)COC(=O)Cc1ccsc1` the B-score was “inactive”.
